Measured values as given in paper PMC5492419 (ACS Central Science, 2017).

Experiments:
[1] = test system: mouse macrophage J774 cells; assay type: cell-based; conditions: 0.3 mg/mL peptide in human plasma, 2% apoB-depleted plasma, 4 h
In short: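 Mouse macrophage J774 cells were incubated 4 h with 2% apoB-depleted plasma samples. The plasma was human plasma pre-treated with peptide at 0.3 mg/mL (~270 μM cyclic peptide), with a concentration range for one peptide. Efflux was expressed relative to vehicle-treated plasma, set as 0% efflux. Samples were run in quadruplicate and reported as mean ± SD. Peptide alone as acceptor was also tested against vehicle.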

human plasma HDL = assay: Human plasma remodeling, Western blot for human apoA-I; assay type: biochemical; conditions: Western blot, 0.4, 0.2, 0.1 mg/mL
In short: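 Lipid-poor pre-beta HDL was then detected by Western blotting for human apoA-I. The positive control was a control peptide at 0.1 mg/mL, and the negative control was 10% sucrose.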

human plasma HDLs = assay: Pre-beta HDL ELISA after incubating human plasma with peptide; assay type: biochemical; conditions: ELISA screen
In short: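 Peptides were incubated with human plasma in vitro for 1 h. Pre-beta HDL was then quantified by ELISA and reported as the concentration of pre-beta HDL generated, as mean ± SD.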

Row | Substance | cholesterol efflux, in words [1] | plasma HDL remodeling, in words (human plasma HDL) | HDL remodeling activity (pre-beta HDL formation), in words (human plasma HDLs)
1 | Ac-wLwSeQsO-NH2 [compound 82] | failed to remodel plasma HDL or promote cholesterol efflux | failed to remodel plasma HDL | 
2 | WlWrEqEr [compound 22] |  |  | nearly identical
3 | c[wL^MewSeQ^MesO] [compound 83] | greatly diminished | greatly diminished | 
4 | pyLwKsKsK [compound 37] |  |  | promoted HDL remodeling
5 | wAOwReQeR [compound 24] |  |  | less active than peptide 21
6 | wHLwReQeR [compound 23] |  |  | less active than peptide 21
7 | wLWReQeR [compound 28] |  |  | reduced
8 | wLwErQrE [compound 30] | dramatically reduced compared to that of 21 |  | dramatically reduced compared to 21
9 | wLwREQeR [compound 29] |  |  | reduced
10 | wLwReQeO [compound 18] |  |  | essentially inactive
11 | wMeLwReMeQeR [peptide 27] |  |  | greatly diminished compared to 21
12 | wNAwReQeR [compound 26] |  |  | less active than peptide 21
13 | wWwReQeR [compound 25] |  |  | less active than peptide 21
